Laboratory results taken from paper PMC1182329 (Nucleic Acids Research, 2005).
Where two headings read alike, the source gives them in different places.

Assays:
[1] = tested on: VSV-G pseudotyped HIV-1 in CEM cells
CEM cells = test: Uptake kinetics with 125I-labeled conjugates; format: cell-based; settings: slope of Hill plot of uptake data, 125I-labeled conjugate, room temperature, 30 s
Procedure, shortened: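 125I-labeled conjugate purified by gel filtration and C18 reverse phase, quantified at A260, and specific radioactivity set with unlabeled conjugate. 1 × 10^6 CEM cells exposed to varying concentrations at room temperature for 30 s, then filtered on glass fiber, washed with PBS. Internalized conjugate measured by gamma counting from specific radioactivity; nH taken from Hill plot slope.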

[2] = tested on: VSV-G pseudotyped HIV-1 virions; settings: 1 h
TAR-RNA = test: Gel retardation assay; format: binding, HIV-1; settings: compared with PNATAR–penetratin and PNATAR–tat conjugates; data not shown

Compound | inhibition of HIV-1 replication [1] [%] | inhibition of HIV-1 replication (words) [1] | IC50 ([1]; VSV-G pseudotyped in CEM cells, 48 h) [nM] | IC50 ([1]; read-out: Antiviral efficacy IC50) [nM] | Hill coefficient (nH) of uptake (CEM cells) | IC50 [2] [nM] | binding pattern to TAR-RNA in gel shift assay (TAR-RNA)
CC[C@H](C)[C@H](NC(=O)[C@H](CCCCN)NC(=O)[C@@H](NC(=O)[C@H](CCC(N)=O)NC(=O)[C@H](CCCNC(=N)N)NC(=O)[C@@H](N)CSSC[C@H](NC(C)=O)C(=O)NCCN(CC(=O)NCCN(CC(=O)NCCN(CC(=O)NCCN(CC(=O)NCCN(CC(=O)NCCN(CC(=O)NCCN(CC(=O)NCCN(CC(=O)NCCN(CC(=O)NCCN(CC(=O)NCCN(CC(=O)NCCN(CC(=O)NCCN(CC(=O)NCCN(CC(=O)NCCN(CC(=O)NCCN(CC(N)=O)C(=O)Cn1cc(C)c(=O)[nH]c1=O)C(=O)Cn1ccc(N)nc1=O)C(=O)Cn1cc(C)c(=O)[nH]c1=O)C(=O)Cn1cnc2c(N)ncnc21)C(=O)Cn1cnc2c(=O)[nH]c(N)nc21)C(=O)Cn1cnc2c(N)ncnc21)C(=O)Cn1ccc(N)nc1=O)C(=O)Cn1cc(C)c(=O)[nH]c1=O)C(=O)Cn1ccc(N)nc1=O)C(=O)Cn1cnc2c(=O)[nH]c(N)nc21)C(=O)Cn1cnc2c(=O)[nH]c(N)nc21)C(=O)Cn1cnc2c(N)ncnc21)C(=O)Cn1ccc(N)nc1=O)C(=O)Cn1ccc(N)nc1=O)C(=O)Cn1ccc(N)nc1=O)C(=O)Cn1cc(C)c(=O)[nH]c1=O)[C@@H](C)CC)C(=O)N[C@@H](Cc1c[nH]c2ccccc12)C(=O)N[C@@H](Cc1ccccc1)C(=O)N[C@@H](CCC(N)=O)C(=O)N[C@@H](CC(N)=O)C(=O)N[C@@H](CCCNC(=N)N)C(=O)N[C@@H](CCCNC(=N)N)C(=O)N[C@@H](CCSC)C(=O)N[C@@H](CCCCN)C(=O)N[C@@H](Cc1c[nH]c2ccccc12)C(=O)N[C@@H](CCCCN)C(=O)N[C@@H](CCCCN)C(=O)O [PNATAR–penetratin] | ~50 | did not inhibit | 800 | 800 | 1.8 | 28 | 
CC(=O)N[C@@H](CSSC[C@H](N)C(=O)NCC(=O)N[C@@H](CCCNC(=N)N)C(=O)N[C@@H](CCCCN)C(=O)N[C@@H](CCCCN)C(=O)N[C@@H](CCCNC(=N)N)C(=O)N[C@@H](CCCNC(=N)N)C(=O)N[C@@H](CCC(N)=O)C(=O)N[C@@H](CCCNC(=N)N)C(=O)N[C@@H](CCCNC(=N)N)C(=O)N[C@@H](CCCNC(=N)N)C(=O)N1CCC[C@H]1C(=O)N1CCC[C@H]1C(=O)N[C@@H](CCC(N)=O)C(=O)O)C(=O)NCCN(CC(=O)NCCN(CC(=O)NCCN(CC(=O)NCCN(CC(=O)NCCN(CC(=O)NCCN(CC(=O)NCCN(CC(=O)NCCN(CC(=O)NCCN(CC(=O)NCCN(CC(=O)NCCN(CC(=O)NCCN(CC(=O)NCCN(CC(=O)NCCN(CC(=O)NCCN(CC(=O)NCCN(CC(N)=O)C(=O)Cn1cc(C)c(=O)[nH]c1=O)C(=O)Cn1ccc(N)nc1=O)C(=O)Cn1cc(C)c(=O)[nH]c1=O)C(=O)Cn1cnc2c(N)ncnc21)C(=O)Cn1cnc2c(=O)[nH]c(N)nc21)C(=O)Cn1cnc2c(N)ncnc21)C(=O)Cn1ccc(N)nc1=O)C(=O)Cn1cc(C)c(=O)[nH]c1=O)C(=O)Cn1ccc(N)nc1=O)C(=O)Cn1cnc2c(=O)[nH]c(N)nc21)C(=O)Cn1cnc2c(=O)[nH]c(N)nc21)C(=O)Cn1cnc2c(N)ncnc21)C(=O)Cn1ccc(N)nc1=O)C(=O)Cn1ccc(N)nc1=O)C(=O)Cn1ccc(N)nc1=O)C(=O)Cn1cc(C)c(=O)[nH]c1=O [PNATAR–tat-peptide] |  |  |  |  |  | 37 | 
Ac-Cys-TCC-CAG-GCT-CAG-ATC-T [PNATAR] |  |  |  |  |  |  | same binding pattern
